Laboratory results published in ChEMBL document CHEMBL3745663, “Identification of a novel class of quinoline-oxadiazole hybrids as anti-tuberculosis agents” (Bioorg Med Chem Lett, 2016).
Converted amounts (≈) assume the structure as drawn. Where a name gives a salt, the structure may show the parent alone.

Key:
[1] = Selectivity index, ratio of CC50 for human HepG2 cells to MIC for Mycobacterium tuberculosis H37Rv; format: toxicity, cell-based; conditions: read-out: Selectivity Index
In short: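 Index equals HepG2 CC50 (SRB assay, 10 to 80 µg/mL) divided by the REMA MIC against M. tuberculosis H37Rv (50 to 0.1 µg/mL).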

[2] = Cytotoxicity against human HepG2 cells after 48 hrs by SRB assay; format: cell-based
[3] = test system: Mycobacterium tuberculosis; test: Antibacterial activity against Mycobacterium tuberculosis H37Rv after 7 days by resazurin microplate assay; format: functional; conditions: 168 h
[4] = Metabolic stability in rat liver microsomes assessed as compound remaining at 10 uM after 60 mins by HPLC analysis; format: ADME; conditions: read-out: Stability
In short: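 Compound was incubated with rat liver microsomes and its disappearance followed over 60 minutes. Diazepam was the internal standard. The drug-to-internal-standard ratio was calculated at each time point to gauge how much compound remained.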

[5] = test system: Mycobacterium tuberculosis; test: Antibacterial activity against Mycobacterium tuberculosis; format: functional

| Structure (SMILES) | selectivity ratio [1] | CC50 at 48 h [2] | MIC [3] | remaining at 1 h, 10 µM [4] | MIC [5] |
| --- | --- | --- | --- | --- | --- |
| COc1nc2ccccc2cc1/C=C/c1noc(-c2ccccc2Br)n1 | > 11.6 | > 195 µM | 16.8 µM (≈ 6.86 µg/mL) |  |  |
| COc1nc2ccccc2cc1/C=C/c1noc(-c2ccc(Br)cc2)n1 | > 21.2 | > 195 µM | 9.19 µM (≈ 3.75 µg/mL) |  |  |
| COc1nc2ccccc2cc1/C=C/c1noc(COc2ccccc2)n1 | > 330 | > 220 µM | 0.67 µM (≈ 0.241 µg/mL) |  |  |
| COc1nc2ccccc2cc1/C=C/c1noc(-c2ccccc2C)n1 | > 3.16 | > 230 µM | 72.8 µM (≈ 25 µg/mL) |  |  |
| COc1nc2ccccc2cc1/C=C/c1noc(-c2ccc(F)cc2)n1 | > 41 | > 230 µM | 5.61 µM (≈ 1.95 µg/mL) |  |  |
| COc1ccc(-c2nc(/C=C/c3cc4ccccc4nc3OC)no2)cc1 | > 1.57 | > 220 µM | > 140 µM |  |  |
| COc1nc2ccccc2cc1/C=C/c1noc(-c2ccco2)n1 | > 9.12 | > 250 µM | 27.4 µM (≈ 8.75 µg/mL) |  |  |
| COc1ccc(Cc2nc(/C=C/c3cc4ccccc4nc3OC)no2)cc1 | > 535 | > 215 µM | 0.4 µM (≈ 0.149 µg/mL) |  |  |
| COc1nc2ccccc2cc1/C=C/c1noc(-c2cccnc2)n1 | > 1.6 | > 240 µM | > 150 µM |  |  |
| COc1nc2ccccc2cc1/C=C/c1noc(C)n1 | > 285 | > 300 µM | 1.05 µM (≈ 0.281 µg/mL) |  |  |
| COc1nc2ccccc2cc1/C=C/c1noc(-c2cccc(C)c2)n1 | > 2.09 | > 230 µM | 110 µM (≈ 37.8 µg/mL) |  |  |
| COc1nc2ccccc2cc1/C=C/c1noc(-c2ccc(C)cc2)n1 | > 5.75 | > 230 µM | 40 µM (≈ 13.7 µg/mL) |  |  |
| COc1nc2ccccc2cc1/C=C/c1noc(-c2cccc(Cl)c2)n1 | > 2 | > 220 µM | > 110 µM |  |  |
| COc1nc2ccccc2cc1/C=C/c1noc(-c2ccccc2)n1 | > 19.5 | > 240 µM | 12.3 µM (≈ 4.05 µg/mL) |  |  |
| COc1cccc(-c2nc(/C=C/c3cc4ccccc4nc3OC)no2)c1 | > 2.1 | > 220 µM | 105 µM (≈ 37.7 µg/mL) |  |  |
| COc1ccccc1-c1nc(/C=C/c2cc3ccccc3nc2OC)no1 | > 31.6 | > 220 µM | 6.96 µM (≈ 2.5 µg/mL) |  |  |
| COc1nc2ccccc2cc1/C=C/c1noc(/C=C/c2ccccc2)n1 | > 35.5 | > 225 µM | 6.33 µM (≈ 2.25 µg/mL) |  |  |
| COCc1nc(/C=C/c2cc3ccccc3nc2OC)no1 | > 610 | > 270 µM | 0.44 µM (≈ 0.131 µg/mL) | 99% |  |
| COc1nc2ccccc2cc1/C=C/c1noc(Cc2ccccc2)n1 | > 520 | > 230 µM | 0.44 µM (≈ 0.151 µg/mL) |  |  |
| COc1nc2ccc(Br)cc2cc1[C@@H](c1ccccc1)[C@@](O)(CCN(C)C)c1cccc2ccccc12 [BEDAQUILINE] |  |  |  |  | 0.1 µM (≈ 0.0556 µg/mL) |
| COc1cccc2c1C(=O)c1c(O)c3c(c(O)c1C2=O)C[C@@](O)(C(=O)CO)C[C@@H]3O[C@H]1C[C@H](N)[C@H](O)[C@H](C)O1 [DOXORUBICIN HYDROCHLORIDE] |  | 127 µM |  |  |  |
| NNC(=O)c1ccncc1 [ISONIAZID] |  |  | 0.73 µM (≈ 0.1 µg/mL) |  |  |
